ChEMBL document CHEMBL1158578, “Phloroglucinols from the argentine ferns Elaphoglossum gayanum and E. piloselloides” (2010)

Key:
Type in all cases: functional
Biomphalaria peregrina [1] = assay: Molluscicidal activity against Biomphalaria peregrina assessed as mortality at 10 ppm after 24 hrs
Procedure, shortened: (§1)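 Snails (Biomphalaria peregrina) exposed for 24 h to test samples at 50, 20, 10, 5 and 2.5 ppm, with 21 snails per concentration. Mortality was recorded as a percentage. LD50 and LD90 were calculated from the mortality data by probit analysis. CuSO4 at 10 ppm served as the positive control, alongside an untreated control.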

Biomphalaria peregrina [2] = assay: Molluscicidal activity against Biomphalaria peregrina assessed as mortality at 5 ppm after 24 hrs; procedure, shortened: as §1
Biomphalaria peregrina [3] = assay: Molluscicidal activity against Biomphalaria peregrina assessed as mortality at 2.5 ppm after 24 hrs; procedure, shortened: as §1
Biomphalaria peregrina [4] = assay: Molluscicidal activity against Biomphalaria peregrina after 24 hrs; procedure, shortened: as §1

CCCC(=O)C1=C(O)C(C)(CC=C(C)C)C(O)=C(Cc2c(O)c(O)cc(OC)c2C(=O)CCC)C1=O (stereo not given) [ELAPHOPILOSIN D]
Activity (Biomphalaria peregrina [1]): 81% | Activity (Biomphalaria peregrina [2]): 24% | Activity (Biomphalaria peregrina [3]): 10% | LD90 (Biomphalaria peregrina [4]): 22.8 µM | LC50 (Biomphalaria peregrina [4]; Biomphalaria peregrina, 24 h, read-out: LD50 (the source's name)): 14.4 µM
